From ChEMBL document CHEMBL1125581 (J Med Chem, 1991)
pKi: −log10 of the molar value.

Assays:
[1] = target: T1, Muscarinic acetylcholine receptor M2 (Rattus norvegicus, UniProt P10980); test: Inhibition of binding of [3H]N-methylscopolamine to muscarinic acetylcholine receptor M2 of rat heart tissue membrane.; assay type: tissue-based
T1 sequence (P10980 whole entry): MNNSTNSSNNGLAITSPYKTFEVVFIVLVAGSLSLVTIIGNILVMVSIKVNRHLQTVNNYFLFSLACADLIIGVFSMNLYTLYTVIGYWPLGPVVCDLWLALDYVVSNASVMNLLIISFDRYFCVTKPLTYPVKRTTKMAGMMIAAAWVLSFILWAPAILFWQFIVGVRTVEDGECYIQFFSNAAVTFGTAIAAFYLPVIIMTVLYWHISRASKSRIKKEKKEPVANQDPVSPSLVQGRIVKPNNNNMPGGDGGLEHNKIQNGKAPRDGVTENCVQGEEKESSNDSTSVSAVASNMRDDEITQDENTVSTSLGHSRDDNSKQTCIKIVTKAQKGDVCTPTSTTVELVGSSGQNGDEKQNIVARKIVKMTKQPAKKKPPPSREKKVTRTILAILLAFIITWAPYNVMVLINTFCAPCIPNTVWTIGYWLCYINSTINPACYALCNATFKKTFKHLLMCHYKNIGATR
Method in brief: (§1)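 Rat heart membranes (150–300 μg protein) incubated 90 min at 37 °C in DMEM-Hepes with 0.5 nM [3H]NMS and varied unlabeled analogue concentrations. Bound radioligand collected by rapid GF/B filtration, washed with ice-cold 0.9% NaCl, and scintillation counted. Nonspecific binding with 1 μM atropine subtracted. Ki values come from one to three determinations, each in triplicate.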

[2] = target: T2, Muscarinic acetylcholine receptor M1 (Rattus norvegicus, UniProt P08482); test: Inhibition of binding of [3H]N-methylscopolamine to muscarinic acetylcholine receptor M1 of transfected rat A9L cells.; assay type: cell-based
T2 sequence (P08482 whole entry): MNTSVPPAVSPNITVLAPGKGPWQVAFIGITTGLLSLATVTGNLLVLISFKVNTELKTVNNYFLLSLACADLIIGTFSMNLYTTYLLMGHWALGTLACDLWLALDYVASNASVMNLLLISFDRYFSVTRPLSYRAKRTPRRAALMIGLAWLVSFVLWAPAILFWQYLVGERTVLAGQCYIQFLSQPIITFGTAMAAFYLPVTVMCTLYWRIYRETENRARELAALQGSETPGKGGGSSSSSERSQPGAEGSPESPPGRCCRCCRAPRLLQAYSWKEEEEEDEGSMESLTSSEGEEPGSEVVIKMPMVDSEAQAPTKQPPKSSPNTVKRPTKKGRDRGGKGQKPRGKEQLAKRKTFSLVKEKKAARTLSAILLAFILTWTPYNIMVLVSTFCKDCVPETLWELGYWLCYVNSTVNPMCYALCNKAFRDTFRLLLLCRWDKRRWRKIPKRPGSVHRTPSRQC

[3] = target: T3, Muscarinic acetylcholine receptor M3 (Rattus norvegicus, UniProt P08483); test: Compound was tested for the inhibition of binding of [3H]N-Methyl-scopolamine to mmuscarinic acetylcholine receptor M3 of transfected rat A9L cells; assay type: cell-based
Method in brief: (§2)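 Confluent A9L (transfected m1/m3) or NG108-15 (m4) cultures were lysed in 2 mM Tris-HCl pH 7.1/1 mM EDTA, 30 min, 2 °C, then homogenized. Crude membranes were spun at 50000g. Membranes (150–300 μg protein) were incubated with 0.5 nM [3H]NMS and varied analogue in DMEM-Hepes for 90 min at 37 °C, then filtered. Nonspecific binding was set with 1 μM atropine. Ki values are from 1–3 triplicate determinations.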

[4] = target: T4, Muscarinic acetylcholine receptor M4 (Rattus norvegicus, UniProt P08485); test: Inhibition of binding of [3H]N-Methyl-scopolamine to muscarinic acetylcholine receptor M4 of rat […] NG108-15 cells; assay type: cell-based
T4 sequence (P08485 whole entry): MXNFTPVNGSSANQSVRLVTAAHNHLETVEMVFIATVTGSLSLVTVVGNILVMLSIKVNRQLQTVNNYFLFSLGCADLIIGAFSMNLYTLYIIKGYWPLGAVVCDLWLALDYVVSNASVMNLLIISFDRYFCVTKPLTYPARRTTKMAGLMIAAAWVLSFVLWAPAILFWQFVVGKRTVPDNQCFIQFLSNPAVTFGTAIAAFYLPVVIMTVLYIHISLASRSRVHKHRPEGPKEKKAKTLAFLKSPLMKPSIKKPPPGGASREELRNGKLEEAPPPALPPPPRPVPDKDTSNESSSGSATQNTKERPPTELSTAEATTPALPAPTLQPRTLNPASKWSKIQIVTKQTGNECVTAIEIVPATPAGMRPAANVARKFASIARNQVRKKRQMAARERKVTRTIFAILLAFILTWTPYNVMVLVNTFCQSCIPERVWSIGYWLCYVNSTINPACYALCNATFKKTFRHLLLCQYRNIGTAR

[5] = target: T2, Muscarinic acetylcholine receptor M1; test: The compound was tested for the inhibition of binding of [3H]N-Methyl-scopolamine to muscarinic acetylcholine receptor M1 of transfected A9L cells.; assay type: cell-based; method in brief: as §2
[6] = target: T1, Muscarinic acetylcholine receptor M2; test: The compound was tested for the inhibition of binding of [3H]N-Methyl-scopolamine to muscarinic acetylcholine receptor M2 of rat heart tissue membranes.; assay type: cell membranes, Membrane; method in brief: as §1
[7] = target: T1, Muscarinic acetylcholine receptor M2; test: Inhibition of binding of [3H]N-Methyl-scopolamine to Muscarinic acetylcholine receptor M2 of rat heart tissue membranes.; assay type: cell membranes, Membrane; method in brief: as §1
[8] = target: T4, Muscarinic acetylcholine receptor M4; test: Inhibition of binding of [3H]N-Methyl-scopolamine to Muscarinic acetylcholine receptor M4 of NG108-15 cells.; assay type: cell-based; method in brief: as §2
[9] = target: T2, Muscarinic acetylcholine receptor M1; test: Inhibition of binding of [3H]N-Methyl-scopolamine to Muscarinic acetylcholine receptor M1 of transfected A9L cells.; assay type: cell-based; method in brief: as §2
[10] = target: T3, Muscarinic acetylcholine receptor M3; test: The compound was tested for the inhibition of binding of [3H]N-Methyl-scopolamine to Muscarinic acetylcholine receptor M3 of transfected A9L cells.; assay type: cell-based
Method in brief: (§3)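 Crude membranes (150–300 μg protein) were incubated 90 min at 37 °C in DMEM-Hepes with 0.5 nM [3H]NMS and a range of unlabeled analogue concentrations. Incubation was stopped by rapid GF/B filtration, followed by ice-cold 0.9% NaCl washes and scintillation counting. Nonspecific binding was defined with 1 μM atropine and subtracted. Ki came from one to three determinations, each run in triplicate.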

[11] = target: T1, Muscarinic acetylcholine receptor M2; test: The compound was tested for the inhibition of binding of [3H]N-Methyl-scopolamine to muscarinic acetylcholine receptor M2 of rat heart tissue membranes; assay type: cell membranes, Membrane; method in brief: as §3
[12] = target: T2, Muscarinic acetylcholine receptor M1; test: The compound was tested for the inhibition of binding of [3H]N-Methyl-scopolamine to muscarinic acetylcholine receptor M1r of transfected A9L cells.; assay type: cell-based; method in brief: as §3
[13] = target: T3, Muscarinic acetylcholine receptor M3; test: The compound was tested for the inhibition of binding of [3H]N-Methyl-scopolamine to muscarinic acetylcholine receptor M3 of transfected A9L cells.; assay type: cell-based; method in brief: as §3

T3 sequence (P08483 whole entry): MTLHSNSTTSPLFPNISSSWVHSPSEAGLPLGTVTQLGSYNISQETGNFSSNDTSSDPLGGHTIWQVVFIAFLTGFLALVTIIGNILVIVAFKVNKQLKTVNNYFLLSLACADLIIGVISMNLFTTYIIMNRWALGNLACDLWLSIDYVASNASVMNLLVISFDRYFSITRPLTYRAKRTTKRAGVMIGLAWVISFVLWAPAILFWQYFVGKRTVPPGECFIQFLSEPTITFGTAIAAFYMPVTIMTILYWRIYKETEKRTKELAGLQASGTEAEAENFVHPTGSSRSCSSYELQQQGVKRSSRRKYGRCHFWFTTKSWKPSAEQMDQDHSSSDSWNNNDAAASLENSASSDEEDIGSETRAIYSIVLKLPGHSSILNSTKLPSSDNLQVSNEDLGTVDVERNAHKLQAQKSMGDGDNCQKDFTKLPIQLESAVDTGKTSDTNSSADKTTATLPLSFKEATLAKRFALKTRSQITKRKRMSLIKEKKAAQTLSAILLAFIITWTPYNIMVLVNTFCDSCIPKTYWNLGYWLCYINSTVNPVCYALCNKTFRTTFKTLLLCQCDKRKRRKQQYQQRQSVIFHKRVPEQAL

CNC(=O)c1ccc(CN2CCN(CC(=O)N3c4ccccc4C(=O)Nc4cccnc43)CC2)cc1
pKi [1]: 5.58
pKi [2]: 5.55
pKi [3]: 5.40
pKi [4]: 5.53

CCN1C(=O)c2ccccc2N(C(=O)CN2CCN(C)CC2)c2ncccc21
pKi [5]: 5.11
pKi [6]: 5.10

O=C1Nc2cccnc2N(C(=O)CN2CCN(CCCl)CC2)c2ccccc21
pKi [7]: 6.68
pKi [8]: 6.89
pKi [9]: 7.28
pKi [10]: 7.11

CN1CCN(CC(=O)N2c3cc(CO[Si](C)(C)C(C)(C)C)ccc3C(=O)Nc3cccnc32)CC1
pKi [11]: 5.36
pKi [12]: < 4.52
pKi [13]: < 4.52
